In brackets after ≈: the same amount, converted by molar mass.
What was measured:
Candida albicans [1] = test: Antimicrobial activity against Candida albicans SC5314 by M27-A3 method; type: functional
Outline: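 Broth microdilution per CLSI M27-A3 in RPMI 1640, with and without 50% human serum, in triplicate. C. krusei ATCC 6258 and C. parapsilosis ATCC 22019 served as quality-control strains. MIC reported as arithmetic mean of three repetitions on separate days.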

Candida albicans [2] = test: Antimicrobial activity against Candida albicans 36082 by M27-A3 method in presence of 50% human serum; type: functional
Outline: (§1)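 Broth microdilution per CLSI M27-A3 in RPMI 1640, done in triplicate on three separate days. Each strain was tested with and without 50% human serum. C. krusei ATCC 6258 and C. parapsilosis ATCC 22019 served as QC strains. Arithmetic means are reported, and geometric means were used for comparison.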

Candida albicans [3] = test: Antimicrobial activity against Candida albicans 3107 by M27-A3 method; type: functional; outline: as §1
Candida albicans [4] = test: Antimicrobial activity against Candida albicans 119 harboring FKS1 T1921C mutant gene and FKS1 hotspot1 F641L mutant gene by M27-A3 method in presence of 50% human serum; type: functional; outline: as §1
Candida albicans [5] = test: Antimicrobial activity against Candida albicans 177 harboring FKS1 T1922C mutant gene and FKS1 hotspot1 F641S mutant gene by M27-A3 method; type: functional; outline: as §1
Candida albicans [6] = test: Antimicrobial activity against Candida albicans 177 harboring FKS1 T1922C mutant gene and FKS1 hotspot1 F641S mutant gene by M27-A3 method in presence of 50% human serum; type: functional; outline: as §1
Candida albicans [7] = test: Antimicrobial activity against Candida albicans 2762 harboring FKS1 T1922C mutant gene and FKS1 hotspot1 F641S mutant gene by M27-A3 method in presence of 50% human serum; type: functional; outline: as §1
Candida albicans [8] = test: Antimicrobial activity against Candida albicans 5415 harboring FKS1 T1933C mutant gene and FKS1 hotspot1 S645P mutant gene by M27-A3 method; type: functional; outline: as §1
Candida albicans [9] = test: Antimicrobial activity against Candida albicans 5415 harboring FKS1 T1933C mutant gene and FKS1 hotspot1 S645P mutant gene by M27-A3 method in presence of 50% human serum; type: functional; outline: as §1
Candida albicans [10] = test: Antimicrobial activity against Candida albicans 89 harboring FKS1 C1934A mutant gene and FKS1 hotspot1 S645Y mutant gene by M27-A3 method; type: functional; outline: as §1
Candida albicans [11] = test: Antimicrobial activity against Candida albicans 85 harboring FKS1 C1934T mutant gene and FKS1 hotspot1 S645F mutant gene by M27-A3 method; type: functional; outline: as §1
Candida albicans [12] = test: Antimicrobial activity against Candida albicans 85 harboring FKS1 C1934T mutant gene and FKS1 hotspot1 S645F mutant gene by M27-A3 method in presence of 50% human serum; type: functional; outline: as §1
Candida albicans [13] = test: Antimicrobial activity against Candida albicans 122 harboring FKS1 C1946A mutant gene and FKS1 hotspot1 P649H mutant gene by M27-A3 method; type: functional; outline: as §1
Candida albicans [14] = test: Antimicrobial activity against Candida albicans 90 harboring FKS1 G4082R mutant gene and FKS1 hotspot2 R1361R/H mutant gene by M27-A3 method; type: functional; outline: as §1
Candida albicans [15] = test: Antimicrobial activity against Candida albicans 90 harboring FKS1 G4082R mutant gene and FKS1 hotspot2 R1361R/H mutant gene by M27-A3 method in presence of 50% human serum; type: functional; outline: as §1
Candida albicans [16] = test: Antimicrobial activity against Candida albicans A15-10 harboring FKS1 T1933C mutant gene and FKS1 hotspot1 S645P mutant gene by M27-A3 method; type: functional; outline: as §1
[17] = Inhibition of Candida albicans 3107 1,3-beta-D-glucan synthase subunit FKS1p
Outline: (§2)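 Enzyme is product-entrapped 1,3-β-D-glucan synthase, enriched from membranes of each strain grown at 37°C with shaking in YPD broth to early stationary phase. Filtration polymerization assay uses [3H]UDPG, started by adding enzyme and run 60 min at 25°C. Echinocandins are added as serial dilutions, with 1% DMSO controls for anidulafungin. IC50 is from a variable-slope sigmoidal fit; values are triplicate arithmetic means.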

[18] = Inhibition of Candida albicans 3795 1,3-beta-D-glucan synthase subunit FKS1p; outline: as §2
[19] = Inhibition of Candida albicans 2762 1,3-beta-D-glucan synthase subunit FKS1p T1922C mutant; outline: as §2
[20] = Inhibition of Candida albicans 85 1,3-beta-D-glucan synthase subunit FKS1p C1934T mutant; outline: as §2
[21] = Inhibition of Candida albicans 149 1,3-beta-D-glucan synthase subunit FKS1p G1942T mutant; outline: as §2
[22] = Inhibition of Candida albicans 122 1,3-beta-D-glucan synthase subunit FKS1p C1946A mutant; outline: as §2
[23] = Inhibition of Candida albicans 194 1,3-beta-D-glucan synthase subunit FKS1p C1934T/G4082R mutant; outline: as §2
[24] = Inhibition of Candida albicans A15 1,3-beta-D-glucan synthase subunit FKS1p T1933Y mutant; outline: as §2
[25] = Inhibition of Candida albicans A15-10 1,3-beta-D-glucan synthase subunit FKS1p T1933C mutant; outline: as §2
Candida albicans SC5314 = test: Activity at Candida albicans SC5314 1,3-beta-D-glucan synthase subunit FKS1p
Outline: (§3)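 Glucan synthase from cells grown at 37°C with vigorous shaking to early stationary phase in YPD. Membrane enzyme enriched by product entrapment. Serial echinocandin dilutions; ANF controls held 1% DMSO. Reaction started by adding enzyme, run 60 min at 25°C in a filtration polymerization assay, stopped on ice. IC50 from a variable-slope sigmoidal fit; means of three repetitions on separate days.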

Candida albicans [26] = test: Activity at Candida albicans 3795 1,3-beta-D-glucan synthase subunit FKS1p; outline: as §3
Candida albicans [27] = test: Activity at Candida albicans 2762 1,3-beta-D-glucan synthase subunit FKS1p T1922C mutant
Outline: (§4)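 Product-entrapped 1,3-β-D-glucan synthase from cells grown in YPD at 37°C to early stationary phase. Wells held 50 mM HEPES pH 7.5, 10% glycerol, 1.5 mg/ml BSA, 25 mM KF, 1 mM EDTA, 25 μM GTP-γ-S, 1 μg enzyme and [3H]UDPG (0.015–2 mM). Reactions ran 60 min at 25°C. Vmax and Km came from Lineweaver-Burke plots, in triplicate.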

Candida albicans [28] = test: Activity at Candida albicans 205 1,3-beta-D-glucan synthase subunit FKS1p T1933C mutant; outline: as §4
Candida albicans [29] = test: Activity at Candida albicans 89 1,3-beta-D-glucan synthase subunit FKS1p C1934A mutant; outline: as §4
Candida albicans [30] = test: Activity at Candida albicans 121 1,3-beta-D-glucan synthase subunit FKS1p G4082A mutant; outline: as §4
Candida albicans [31] = test: Activity at Candida albicans 90 1,3-beta-D-glucan synthase subunit FKS1p G4082R mutant; outline: as §4

With `CC[C@H](C)C[C@H](C)CCCCCCCCC(=O)N[C@H]1C[C@@H](O)[C@@H](NCCN)NC(=O)[C@@H]2[C@@H](O)CCN2C(=O)[C@H]([C@H](O)CCN)NC(=O)[C@H]([C@H](O)[C@@H](O)c2ccc(O)cc2)NC(=O)[C@@H]2C[C@@H](O)CN2C(=O)[C@H]([C@@H](C)O)NC1=O` [CASPOFUNGIN] the MIC (Candida albicans [1]) was 0.42 µg/mL (≈ 0.384 µM), the MIC (Candida albicans [2]) was 0.25 µg/mL and the MIC (Candida albicans [3]) was 0.25 µg/mL (≈ 0.229 µM). The MIC (Candida albicans [4]) was 8 µg/mL, the MIC (Candida albicans [5]) was 4 µg/mL (≈ 3.66 µM) and the MIC (Candida albicans [6]) was 16 µg/mL. The MIC (Candida albicans [7]) was 8 µg/mL, the MIC (Candida albicans [8]) was 8 µg/mL (≈ 7.32 µM) and the MIC (Candida albicans [9]) was 8 µg/mL. The MIC (Candida albicans [10]) was 8 µg/mL (≈ 7.32 µM), the MIC (Candida albicans [11]) was 4 µg/mL (≈ 3.66 µM) and the MIC (Candida albicans [12]) was 8 µg/mL. For the same molecule, the MIC (Candida albicans [13]) was 4 µg/mL (≈ 3.66 µM), the MIC (Candida albicans [14]) was 1 µg/mL (≈ 0.915 µM) and the MIC (Candida albicans [15]) was 4 µg/mL. The MIC (Candida albicans [16]) was 8 µg/mL (≈ 7.32 µM), the Ki [17] was 0.00879 µg/mL (≈ 0.00804 µM) and the IC50 [18] was 0.00144 µg/mL (≈ 0.00132 µM). It also gave a Ki [18] of 0.00467 µg/mL (≈ 0.00427 µM), an IC50 [19] of 0.91 µg/mL (≈ 0.832 µM) and a Ki [19] of 0.49893 µg/mL (≈ 0.456 µM). The IC50 [20] was 0.4591 µg/mL (≈ 0.42 µM), the Ki [20] was 0.51933 µg/mL (≈ 0.475 µM) and the IC50 [21] was 0.06822 µg/mL (≈ 0.0624 µM). It also gave a Ki [21] of 0.2 µg/mL (≈ 0.183 µM), an IC50 [22] of 0.08266 µg/mL (≈ 0.0756 µM) and a Ki [22] of 0.29167 µg/mL (≈ 0.267 µM). It also gave an IC50 [23] of 0.5307 µg/mL (≈ 0.485 µM), a Ki [23] of 0.46689 µg/mL (≈ 0.427 µM) and an IC50 [24] of 0.2181 µg/mL (≈ 0.199 µM). It also gave an IC50 [25] of 0.3224 µg/mL (≈ 0.295 µM), a Ki [25] of 1.358 µg/mL (≈ 1.24 µM) and a Km (Candida albicans SC5314) of 125 µM. It also gave a Vmax (Candida albicans SC5314) of 6.72 nmol/min, a Km (Candida albicans [26]) of 88 µM and a Vmax (Candida albicans [26]) of 6.63 nmol/min. It also gave a Km (Candida albicans [27]) of 108 µM, a Vmax (Candida albicans [27]) of 3.57 nmol/min and a Km (Candida albicans [28]) of 116 µM. For the same molecule, the Vmax (Candida albicans [28]) was 5.54 nmol/min, the Km (Candida albicans [29]) was 61 µM and the Vmax (Candida albicans [29]) was 2.51 nmol/min. The Km (Candida albicans [30]) was 129 µM, the Vmax (Candida albicans [30]) was 4.41 nmol/min and the Km (Candida albicans [31]) was 31 µM. For the same molecule, the Vmax (Candida albicans [31]) was 2.36 nmol/min.

— ChEMBL document CHEMBL1629579, “Correlating echinocandin MIC and kinetic inhibition of fks1 mutant glucan synthases for Candida albicans: implications for interpretive breakpoints” (Antimicrob Agents Chemother, 2009)
